# An excerpt weighted towards active compounds, which were near 2.1% of everything screened.
# Shn3 3UTR inh = reduction of Shn3 3'UTR firefly luciferase signal, primary screen, Schnurri-3 inhibitor project, cell-based, Clone20 osteoblasts, set 2. Clone20 osteoblast Shn3 3'UTR firefly luciferase, 24 h. 360,000 tested, 0.52% active. inhibition, % at 12.5 µM;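 active means mean inhibition of at least 75% with every replicate also reaching 75%; inconclusive means mean inhibition at least 75% but some replicate below; inactive means mean inhibition below 75%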;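 further: 0% = median of neutral control wells and 100% = pilot-screen positive control compound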
# FN deposit inh = inhibitors of fibronectin matrix deposition, primary screen, AH1F cells, Alexa488-fibronectin fluorescence, plate reader. AH1F fibroblasts, overnight. 350,000 tested, 0.086% active. inhibition, % at 12.6 µM. AID 743247, 2014;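 active means mean inhibition across replicates of 30% or more, regardless of how many single replicates reach that level; inconclusive means mean under 30% yet at least half of replicates reach 30%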;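 further: positive control wells lacked labelled fibronectin entirely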
#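 test system = AH1F fibroblasts assembling fluorescent fibronectin matrix | quantity = 10000 AH1F cells per well | buffer or medium = DMEM plus 2% serum, read in PBS | doses = single dose, pinned | incubation = 1 h cell attachment, overnight exposure to compound and label | detection = fluorescence at 485 nm excitation, 525 nm emission | read-out basis = inhibition from reduced deposited-fibronectin fluorescence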
# PAX8 inh HTS = inhibitors of PAX8-driven TPO luciferase reporter, primary screen, RMG-I cells, single concentration | SteadyGlo, 24 h | AID 652154, 2013 | 360,000 tested, 1.2% active | inhibition, % at 12.6 µM;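 active means mean replicate inhibition at least 60% with every replicate also reaching 60%; inconclusive means only one of the two criteria is met; inactive means mean below 60% and not all replicates reaching 60%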;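 further: luciferase light reporting Pax8 driven TPO promoter activity; plate controls were median of neutral control wells for no effect and mitoxantrone controls for full effect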
# aSyn 5UTR inh = MLPCN primary screen, SNCA 5' untranslated region. AID 1813, 2009. alpha-synuclein 5'UTR reporter, inhibitor activity. 300,000 tested, 0.82% active. inhibition, % (tested at 7.5 µM); in the data active means inhibition above about 60%; inconclusive means no clear call, values can overlap the other calls;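 further: H4 neuroglioblastoma cells stably carrying SNCA 5'UTR luciferase fusion; 0% = DMSO wells and 100% = positive control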
# EWS-Fli block = EWS/Fli-driven NR0B1 reporter inhibitors, primary screen, A673 cells, NR0B1 luciferase, luminescence, MLPCN library | viability-normalised | inhibition, % at 12.6 µM | 350,000 tested, 0.67% active | AID 651661, 2012;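 active means mean inhibition of at least 50% after viability correction, with every replicate also passing that limit; inconclusive means mean reaches 50% but only one of two replicates passes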;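 further: firefly luciferase signal divided by Alamar Blue viability fluorescence both relative to DMSO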
# EBV LMP1 NFkB = EBV LMP1-driven NF-kappaB luciferase reporter inhibitors, primary screen, cell-based, luminescence, single point; 350,000 tested, 0.69% active; LMP1-induced NF-kappaB luciferase reporter cells; inhibition, % at 12.5 µM; AID 504558, 2011; in the data active means inhibition above about 41%; inconclusive means no clear call, values can overlap the other calls;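 further: 0% = neutral control wells and 100% = reference inhibitor control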
# Numbers without * were called inactive; ? = inconclusive; . = no result shown.
SMILES,Shn3 3UTR inh,FN deposit inh,PAX8 inh HTS,aSyn 5UTR inh,EWS-Fli block,EBV LMP1 NFkB
CN(C)CCCC1(c2ccc(F)cc2)OCc2cc(C#N)ccc21 (stereo unspecified),4,-1,-21,1,-4,54*
Cc1ccc2cc(/C=N/Nc3nc4ccccc4[nH]3)c(Cl)nc2c1,-97,.,-53,-111,7,-2
CSc1nnc(C)c(=O)n1COC(=O)c1ccc([N+](=O)[O-])cc1,.,31*,6,6,0,-6
C[C@@H]1CCCCO[C@H](CN(C)Cc2ccc(Cl)c(Cl)c2)[C@H](C)CN([C@@H](C)CO)C(=O)c2cc(NC(=O)Nc3ccccc3)ccc2O1,.,-4,82*,.,8,.
O=C(NCc1ccccc1)C1Cc2c(-c3ccc(Cl)cc3)ccnc2O1 (stereo unspecified),5,1,23,.,60*,.
Cc1ccc(S(=O)(=O)N(C)C[C@@H]2Oc3ccc(NC(=O)Nc4ccc(F)cc4)cc3CC(=O)N([C@H](C)CO)C[C@@H]2C)cc1,.,.,46,.,63*,.
NC(=O)N/N=C/c1ccc(N2CCOCC2)s1,2,6,-8,27,3,48*
CN1c2ccc(-c3ccccc3F)cc2[C@H]2[C@H](CCN2S(=O)(=O)c2ccc(F)cc2)[C@@H]1CO,.,12,-20,.,5,.
C[C@@H]1CN([C@@H](C)CO)C(=O)c2cc(C3=CCCC3)cnc2O[C@H]1CN(C)C(=O)c1ccncc1,.,-10,.,.,-6,.
CN(C)C(=O)c1ccc(-c2ccccc2[C@@H]2[C@@H](C#N)N(C(=O)C3CCC3)[C@H]2CO)cc1,.,0,-5,.,-2,.
Cc1ccc(-n2c(C)cc(C(=O)COc3cccnc3[N+](=O)[O-])c2C)cc1,43,3,-10,64*,.,15
CC(C)C1CC(N(C)C)=CC(=S)N1 (stereo unspecified),.,-9,78*,.,16,.
Nc1nonc1C(=O)NCCNCc1cc(Br)ccc1OCc1ccc(F)cc1,90*,8,.,8,.,8
C[C@H](CO)N1C[C@H](C)[C@@H](CN(C)C(=O)C2CCCCC2)Oc2ncc(-c3cccnc3)cc2C1=O,.,.,.,.,-9,.
C[C@@H]1CN([C@@H](C)CO)C(=O)c2cc(NC(=O)Nc3ccc(F)cc3)ccc2O[C@@H](C)CCCCO[C@H]1CN(C)Cc1ccncc1,.,3,-10,.,2,.
O=C(CCN1C(=O)/C(=C/c2ccccc2Cl)SC1=S)N1CCCC1,47,23,83*,-115,-3,5
Cc1ccccc1N=Nc1ccc(O)c2ncccc12,?,-2,18,?,-8,44*
CS(=O)(=O)c1ccc(C(=O)OCC(=O)NCc2cccs2)cc1[N+](=O)[O-],97*,6,101*,.,8,-1
CO[C@H]1CN(C)C(=O)c2cccc(C#N)c2OCC[C@@H]2CC[C@@H](OC)[C@H](CN(C)C(=O)[C@@H]1C)O2,.,-1,-2,.,-8,.
Cn1c(=O)[nH]c(=O)c2c1nc(Br)n2Cc1cccc(Br)c1,-2,-1,73*,-70,56*,15
COc1cc(/C=C2\CCC/C(=C\c3ccc(O)c(OC)c3)C2=O)ccc1O,14,11,35,-394,77*,-9
COc1ccccc1C#Cc1ccc([C@@H]2[C@@H](C#N)N(C(=O)C3CCCCC3)[C@@H]2CO)cc1,.,7,3,.,1,.
C[C@@H]1CN([C@@H](C)CO)C(=O)c2cccc(NC(=O)Nc3ccc(F)cc3)c2O[C@@H]1CN(C)C(=O)Nc1ccc(F)cc1,.,.,.,.,0,.
C[C@@H]1CN([C@H](C)CO)C(=O)CCCn2nncc2CO[C@H]1CN(C)C(=O)Nc1ccc(-c2cccs2)cc1,.,-3,70*,.,1,.
C[C@@H]1CCCCO[C@@H](CN(C)Cc2ccc(Cl)c(Cl)c2)[C@@H](C)CN([C@H](C)CO)C(=O)c2cc(NS(=O)(=O)c3ccccc3)ccc2O1,.,.,-2,.,-12,.
SMILES,Shn3 3UTR inh,FN deposit inh,PAX8 inh HTS,aSyn 5UTR inh,EWS-Fli block,EBV LMP1 NFkB
COc1nc(-c2ccccc2)cc(-c2ccc3c(c2)OCO3)c1C#N,5,-13,10,64*,59*,6
Cc1cccc(Cn2nc(-n3cccc3)c3c(C)cc(C)nc32)c1,-13,1,-19,22,-2,47*
CN(C)CC(=O)N1[C@@H](CO)[C@H](c2ccccc2)C12CN(C(=O)c1ccc(F)cc1)C2,.,8,.,.,.,.
Cc1cccc(S(=O)(=O)N2CCCCN3[C@H](CO)[C@H](c4ccc(C#C[C@H](C)O)cc4)[C@H]3C2)c1,.,.,86*,.,18,.
CC=Cc1ccc2n(c1=O)C[C@@H]1[C@@H](CO)[C@H](C(=O)NCCC)[C@H]2N1C(=O)c1ccccc1F (mixture of isomers),.,.,2,.,-13,.
C[C@@H]1CCCCO[C@@H](CN(C)C(=O)c2ccncc2)[C@@H](C)CN([C@H](C)CO)C(=O)c2cc(NS(=O)(=O)c3cn(C)cn3)ccc2O1,.,.,9,.,-1,.
Cc1ccc(S(=O)(=O)CCC(=O)c2ccc(F)cc2)cc1,73,5,96*,8,.,-4
C[C@@H]1CN([C@@H](C)CO)C(=O)c2cc(NC(=O)C3CCCCC3)ccc2O[C@@H]1CN(C)Cc1ccc(-c2ccccc2)cc1,.,16,.,.,14,.
CCOc1ccc(CN(CCC#N)C(=S)NC(=O)c2ccccc2)cc1,5,5,15,14,.,0
COc1cc(OC)cc(C(=O)NNC(=O)c2ccccn2)c1,38,7,28,73*,8,25
CC(NC(=O)COC(=O)c1ccc2c(c1)S(=O)(=O)N=C1CCCCCN12)C12CC3CC(CC(C3)C1)C2 (stereo unspecified),9,0,-11,68*,12,5
C[C@H]1CN([C@@H](C)CO)S(=O)(=O)c2ccc(C#CC3(O)CCCC3)cc2O[C@H]1CN(C)C(=O)Cc1cccnc1,.,-10,0,.,20,.
O=C(Nc1cccc(F)c1)N1C[C@H]2[C@@H](c3ccccc31)[C@@H](CO)N2C(=O)c1ccccn1,.,.,-13,.,0,.

# Screening data: PubChem BioAssay, Broad Institute
